Reference: ChEMBL document CHEMBL1828563, “Synthesis and biological evaluation of 3-(1H-imidazol- and triazol-1-yl)-2,2-dimethyl-3-[4-(naphthalen-2-ylamino)phenyl]propyl derivatives as small molecule inhibitors of retinoic acid 4-hydroxylase (CYP26)” (J Med Chem, 2011)
The source made the active and inactive calls. No cut-off for these calls is given here.

Columns and labels:
[1] = target: Cytochrome P450 2C9 (Homo sapiens, UniProt P11712); test: Inhibition of CYP2C9 in human liver microsomes; format: ADME, Microsome
[2] = test system: SH-SY5Y; test: Increase in CYP26A1 mRNA expression in human SH-SY5Y cells at 1 uM after 72 hrs by RT-PCR analysis in the presence of 0.1 uM all-trans-retinoic acid; format: functional
Method in brief: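 SH-SY5Y cells grown in RPMI 1640 with 10% FCS and 2 mM L-glutamine. Treated 72 h with 0.1 μM ATRA plus inhibitor at 1 μM; inhibitors in ethanol diluted in medium. Total RNA reverse transcribed for TaqMan real-time PCR of CYP26A1, normalized to β-actin. Fold increase relative to cells given […]; mean ± SD, n = 6.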

[3] = Half-life in human liver microsomes; format: ADME, Microsome
[4] = target: CYP2C9 (Homo sapiens, UniProt P11712); test: Inhibition of CYP2C9 in human liver microsomes at 0.4 uM; format: ADME, Microsome
[5] = target: CYP3A4 (Homo sapiens, UniProt P08684); test: Inhibition of CYP3A4 in human liver microsomes at 0.4 uM; format: ADME, Microsome
[6] = target: T1, Cytochrome P450 26A1 (Homo sapiens, UniProt O43174); test: Inhibition of human CYP26A1 assessed using [11,12-3H]ATRA as substrate by scintillation counting
T1 sequence (O43174 whole entry): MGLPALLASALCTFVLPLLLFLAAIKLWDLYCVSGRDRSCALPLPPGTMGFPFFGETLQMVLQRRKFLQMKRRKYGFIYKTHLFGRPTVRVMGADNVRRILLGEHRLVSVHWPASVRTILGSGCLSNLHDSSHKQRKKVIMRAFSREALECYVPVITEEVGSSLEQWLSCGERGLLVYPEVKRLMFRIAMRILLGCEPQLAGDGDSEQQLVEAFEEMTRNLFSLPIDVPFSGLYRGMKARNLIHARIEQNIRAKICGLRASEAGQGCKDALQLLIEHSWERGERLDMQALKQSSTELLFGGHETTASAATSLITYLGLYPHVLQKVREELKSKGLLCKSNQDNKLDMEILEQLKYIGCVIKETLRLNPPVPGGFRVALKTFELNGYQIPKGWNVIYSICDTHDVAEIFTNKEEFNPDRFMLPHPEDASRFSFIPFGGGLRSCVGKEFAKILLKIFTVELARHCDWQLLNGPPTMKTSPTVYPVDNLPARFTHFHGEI
Method in brief: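 CYP26 source: microsomes from MCF-7 cells pretreated 24 h with ATRA to induce CYP26, isolated by differential centrifugation. 50 μg microsomal protein in 50 mM Tris pH 7.4, 150 mM KCl, 10 mM MgCl₂, 0.02% BSA, 2 mM NADPH, 10 nM ATRA plus 0.1 μCi ³H-ATRA. Inhibitor 1–1000 nM, 1 h at 37 °C. Acetonitrile quench, retinoids resolved on C18 HPLC.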

[7] = target: CYP2C19 (Homo sapiens, UniProt P33261); test: Inhibition of CYP2C19 in human liver microsomes at 0.4 uM; format: ADME, Microsome
[8] = target: T2, CYP1A2 (Homo sapiens, UniProt P05177); test: Inhibition of CYP1A2 in human liver microsomes at 0.4 uM; format: ADME, Microsome
T2 sequence (P05177 whole entry): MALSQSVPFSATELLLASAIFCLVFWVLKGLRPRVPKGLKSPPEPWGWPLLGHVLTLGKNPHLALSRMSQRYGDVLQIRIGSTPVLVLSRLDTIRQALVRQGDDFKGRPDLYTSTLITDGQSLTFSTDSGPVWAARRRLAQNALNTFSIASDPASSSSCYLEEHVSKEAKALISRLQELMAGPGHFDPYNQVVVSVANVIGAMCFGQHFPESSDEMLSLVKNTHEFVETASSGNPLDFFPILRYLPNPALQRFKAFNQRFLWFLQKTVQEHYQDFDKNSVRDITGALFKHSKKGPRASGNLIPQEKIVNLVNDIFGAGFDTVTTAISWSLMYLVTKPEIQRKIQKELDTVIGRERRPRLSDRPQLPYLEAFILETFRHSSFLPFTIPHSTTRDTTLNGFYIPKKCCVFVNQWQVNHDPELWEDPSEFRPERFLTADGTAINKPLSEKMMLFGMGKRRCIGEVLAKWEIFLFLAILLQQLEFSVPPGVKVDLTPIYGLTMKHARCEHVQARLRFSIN

[9] = target: CYP2D6 (Homo sapiens, UniProt P10635); test: Inhibition of CYP2D6 in human liver microsomes at 0.4 uM; format: ADME, Microsome
[10] = target: T1, Cytochrome P450 26A1; test: Inhibition of CYP26 in human MCF-7 cell microsomes
[11] = target: T3, Cytochrome P450 1A2 (Homo sapiens, UniProt P05177); test: Inhibition of CYP1A2 in human liver microsomes; format: ADME, Microsome
T3 sequence (P05177 whole entry): T2 sequence (P05177 whole entry)

[12] = target: Cytochrome P450 2D6 (Homo sapiens, UniProt P10635); test: Inhibition of CYP2D6 in human liver microsomes; format: ADME, Microsome
[13] = target: Cytochrome P450 2C19 (Homo sapiens, UniProt P33261); test: Inhibition of CYP2C19 in human liver microsomes; format: ADME, Microsome
[14] = target: Cytochrome P450 3A4 (Homo sapiens, UniProt P08684); test: Inhibition of CYP3A4 in human liver microsomes; format: ADME, Microsome
Sequence of Cytochrome P450 3A4 (P08684 whole entry): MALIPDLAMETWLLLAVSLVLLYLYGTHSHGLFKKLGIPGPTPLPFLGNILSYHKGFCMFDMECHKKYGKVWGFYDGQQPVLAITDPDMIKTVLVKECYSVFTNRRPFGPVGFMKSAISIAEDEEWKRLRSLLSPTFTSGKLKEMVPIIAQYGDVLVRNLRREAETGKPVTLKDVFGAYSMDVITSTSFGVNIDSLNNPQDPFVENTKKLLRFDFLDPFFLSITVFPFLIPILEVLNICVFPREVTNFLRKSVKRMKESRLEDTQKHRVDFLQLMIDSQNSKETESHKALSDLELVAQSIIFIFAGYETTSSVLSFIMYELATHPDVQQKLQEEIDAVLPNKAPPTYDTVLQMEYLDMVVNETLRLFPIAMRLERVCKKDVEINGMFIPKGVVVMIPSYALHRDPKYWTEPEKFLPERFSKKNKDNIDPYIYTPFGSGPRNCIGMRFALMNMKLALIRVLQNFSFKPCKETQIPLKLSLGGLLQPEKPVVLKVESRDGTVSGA

Sequence of CYP2C19 (P33261 whole entry): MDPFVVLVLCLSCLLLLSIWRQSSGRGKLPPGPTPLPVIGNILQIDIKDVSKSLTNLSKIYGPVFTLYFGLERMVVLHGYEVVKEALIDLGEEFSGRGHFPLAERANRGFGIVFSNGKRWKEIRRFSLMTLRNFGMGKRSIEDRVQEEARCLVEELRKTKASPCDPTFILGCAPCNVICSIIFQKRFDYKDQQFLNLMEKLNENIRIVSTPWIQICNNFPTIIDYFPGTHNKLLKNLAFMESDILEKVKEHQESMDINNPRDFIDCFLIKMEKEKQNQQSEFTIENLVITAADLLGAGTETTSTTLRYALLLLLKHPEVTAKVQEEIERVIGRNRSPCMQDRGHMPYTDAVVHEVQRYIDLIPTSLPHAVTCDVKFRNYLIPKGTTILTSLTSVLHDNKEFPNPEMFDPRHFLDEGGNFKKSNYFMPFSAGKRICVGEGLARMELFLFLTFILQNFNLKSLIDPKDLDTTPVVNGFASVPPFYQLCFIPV
Sequence of Cytochrome P450 2C9 (P11712 whole entry): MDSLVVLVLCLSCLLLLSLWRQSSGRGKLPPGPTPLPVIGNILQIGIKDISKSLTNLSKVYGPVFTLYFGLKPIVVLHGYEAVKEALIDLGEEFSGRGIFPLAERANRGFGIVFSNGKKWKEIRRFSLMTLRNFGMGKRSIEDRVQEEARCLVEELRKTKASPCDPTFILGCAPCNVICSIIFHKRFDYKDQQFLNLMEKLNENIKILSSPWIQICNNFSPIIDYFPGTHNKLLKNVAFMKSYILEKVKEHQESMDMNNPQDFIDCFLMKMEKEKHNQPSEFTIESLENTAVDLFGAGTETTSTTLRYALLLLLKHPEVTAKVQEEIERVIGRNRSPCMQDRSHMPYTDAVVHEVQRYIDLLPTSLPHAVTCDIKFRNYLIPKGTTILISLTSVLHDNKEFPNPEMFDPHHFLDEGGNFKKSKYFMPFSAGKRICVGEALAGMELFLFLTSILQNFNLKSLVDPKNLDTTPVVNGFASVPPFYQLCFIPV
Sequence of CYP2C9 (P11712 whole entry): as above
Sequence of CYP2D6 (P10635 whole entry): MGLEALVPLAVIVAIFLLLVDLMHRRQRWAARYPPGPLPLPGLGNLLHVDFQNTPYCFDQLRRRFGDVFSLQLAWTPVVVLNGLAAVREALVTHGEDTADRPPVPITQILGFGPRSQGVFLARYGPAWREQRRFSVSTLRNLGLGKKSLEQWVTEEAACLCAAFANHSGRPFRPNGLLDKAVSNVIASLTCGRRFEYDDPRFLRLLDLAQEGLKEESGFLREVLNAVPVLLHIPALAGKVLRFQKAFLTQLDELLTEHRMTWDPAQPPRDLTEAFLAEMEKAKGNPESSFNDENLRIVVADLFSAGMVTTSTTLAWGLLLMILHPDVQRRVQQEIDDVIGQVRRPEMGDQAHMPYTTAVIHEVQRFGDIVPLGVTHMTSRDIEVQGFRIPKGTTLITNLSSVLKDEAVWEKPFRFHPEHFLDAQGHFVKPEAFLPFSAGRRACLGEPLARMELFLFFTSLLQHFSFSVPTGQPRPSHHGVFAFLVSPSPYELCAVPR
Sequence of CYP3A4 (P08684 whole entry): as the sequence (P08684 whole entry) above
Sequence of Cytochrome P450 2C19 (P33261 whole entry): as the sequence (P33261 whole entry) above
Sequence of Cytochrome P450 2D6 (P10635 whole entry): as the sequence (P10635 whole entry) above

COC(=O)C(C)(C)C(c1ccc(Nc2ccc3ccccc3c2)cc1)n1ccnc1 (stereo unspecified)
IC50 [1]: 8 µM | Activity [2]: Active | half-life [3]: 5.02 h

C[C@H]([C@@H](c1ccc(Nc2nc3ccccc3s2)cc1)n1ccnc1)N(C)C
IC50 [1]: 11 µM

CCOC(=O)C(C)(C)C(c1ccc(Nc2ccc3ccccc3c2)cc1)n1ccnc1 (stereo unspecified)
inhibition at 0.4 µM [4]: 43% | inhibition at 0.4 µM [5]: 61% | IC50 [6]: 0.00035 µM | inhibition at 0.4 µM [7]: 30% | inhibition at 0.4 µM [8]: 20% | fold change (FC) [2]: 5.8 | inhibition at 0.4 µM [9]: 15%

CC(C)OC(=O)C(C)(C)C(c1ccc(Nc2ccc3ccccc3c2)cc1)n1ccnc1 (stereo unspecified)
IC50 [6]: 0.29 µM

CC(C)(C(=O)OCc1ccccc1)C(c1ccc(Nc2ccc3ccccc3c2)cc1)n1ccnc1 (stereo unspecified)
IC50 [6]: 0.4 µM

CC(C)(C(=O)O)C(c1ccc(Nc2ccc3ccccc3c2)cc1)n1ccnc1 (stereo unspecified)
IC50 [6]: 0.3 µM

COC(=O)C(C)(C)C(c1ccc(Nc2ccc3ccccc3c2)cc1)n1cncn1 (stereo unspecified)
IC50 [1]: 21.4 µM | IC50 [10]: 0.0003 µM | inhibition at 0.4 µM [4]: 38% | inhibition at 0.4 µM [5]: 22% | IC50 [11]: 10.9 µM | IC50 [6]: 0.00035 µM | IC50 [12]: 1.8 µM | IC50 [13]: 3.14 µM | inhibition at 0.4 µM [7]: 16% | inhibition at 0.4 µM [8]: 10% | fold change (FC) [2]: 5.2 | IC50 [14]: 0.33 µM | half-life [3]: 3.73 h | inhibition at 0.4 µM [9]: -2%

CN(C)C(=O)C(C)(C)C(c1ccc(Nc2ccc3ccccc3c2)cc1)n1ccnc1 (stereo unspecified)
inhibition at 0.4 µM [4]: 52% | inhibition at 0.4 µM [5]: 95% | IC50 [6]: 0.075 µM | inhibition at 0.4 µM [7]: 21% | inhibition at 0.4 µM [8]: 11% | inhibition at 0.4 µM [9]: 29%

CNC(=O)C(C)(C)C(c1ccc(Nc2ccc3ccccc3c2)cc1)n1cncn1 (stereo unspecified)
IC50 [6]: 0.35 µM

COc1ccc2cc(Nc3ccc(C(n4ccnc4)C(C)(C)CO)cc3)ccc2c1 (stereo unspecified)
IC50 [6]: 0.04 µM | fold change (FC) [2]: 3.7

c1ccc(C(c2ccc(Nc3ccc4ccccc4c3)cc2)n2ccnc2)cc1 (stereo unspecified)
IC50 [6]: 0.5 µM

CCCCOC(=O)C(C)(C)C(c1ccc(Nc2ccc3ccccc3c2)cc1)n1ccnc1 (stereo unspecified)
IC50 [6]: 0.2 µM

CC(C)NC(=O)C(C)(C)C(c1ccc(Nc2ccc3ccccc3c2)cc1)n1ccnc1 (stereo unspecified)
IC50 [6]: 0.12 µM

CC(C)(C(N)=O)C(c1ccc(Nc2ccc3ccccc3c2)cc1)n1ccnc1 (stereo unspecified)
IC50 [6]: 0.05 µM | fold change (FC) [2]: 4.1

CNC(=O)C(C)(C)C(c1ccc(Nc2ccc3ccccc3c2)cc1)n1ccnc1 (stereo unspecified)
inhibition at 0.4 µM [4]: 45% | inhibition at 0.4 µM [5]: 86% | IC50 [6]: 0.012 µM | inhibition at 0.4 µM [7]: 14% | inhibition at 0.4 µM [8]: 15% | Activity [2]: Active | inhibition at 0.4 µM [9]: 13%

CC(C)(C(=O)O)C(c1ccc(Nc2ccc3ccccc3c2)cc1)n1cncn1 (stereo unspecified)
IC50 [6]: > 1 µM

CCCCCOC(=O)C(C)(C)C(c1ccc(Nc2ccc3ccccc3c2)cc1)n1ccnc1 (stereo unspecified)
IC50 [6]: 0.14 µM
